SMILES strings stand for the structures.

The experiment has as its target Sigma 2 receptor. Description: Binding affinity for sigma 2 opioid receptor, measured on rat liver membranes using [3H]- DTG as radioligand in the presence of (+)-pentazocine. Further details: species or system Membrane. In outline:
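Rat liver P2 membranes (male Sprague-Dawley, 300-350 g; 35 µg protein) incubated with 3 nM [3H]DTG plus 100 nM (+)-pentazocine masking σ1 sites, in 50 mM Tris-HCl pH 8.0, 120 min, 25 °C. Test compounds at 0.005-1000 nM (eight concentrations). Nonspecific binding defined with 5 µM DTG. Filtration, scintillation counting. IC50 by nonlinear regression, generally in triplicate. Ki from at least three experiments.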
For `O=C(Cc1cccc(Cl)c1)NC1CCN(Cc2ccc(I)cc2)CC1`, the Ki (as a rule, the equilibrium dissociation constant of an inhibitor or competing ligand from its target) was found to be 257 nM.
The figure for `O=C(Cc1ccc2ccccc2c1)NC1CCN(Cc2ccccc2)CC1` is 112 nM; for `O=C(Cc1ccccc1F)NC1CCN(Cc2ccc(F)cc2)CC1` it is 140 nM.
As for `O=C(Cc1cccc(F)c1)NC1CCN(Cc2cccc(I)c2)CC1`, the figure is 50.3 nM; as for `O=C(Cc1cc(=O)oc2cc(O)ccc12)NC1CCN(Cc2ccccc2)CC1`, above 1000 nM; as for `O=C(Cc1ccccc1)NC1CCN(Cc2ccc(C(F)(F)F)cc2)CC1`, 300 nM.
The figure for `O=C(Cc1ccccc1)NC1CCN(CCc2ccccc2)CC1` is 107 nM; for `O=C(Cc1cccc(F)c1)NC1CCN(Cc2ccc(F)cc2)CC1` it is 31 nM; for `O=C(Cc1ccccc1)NC1CCN(Cc2ccc3ccccc3c2)CC1` it is 189 nM.
For `O=C(Cc1ccncc1)NC1CCN(Cc2ccccc2)CC1`, the Ki is above 1000 nM.
Take `O=C(Nc1cccc2ccccc12)NC1CCN(Cc2ccccc2)CC1`: the Ki amounted to 25 nM.
With `O=C(Cc1cccnc1)NC1CCN(Cc2ccccc2)CC1`, the Ki is above 1000 nM.
With `O=C(Cc1ccccc1)NC1CCN(Cc2cccc(I)c2)CC1`, the Ki was determined as 191 nM.
The figure for `O=C(Cc1ccsc1)NC1CCN(Cc2ccccc2)CC1` is 337 nM; for `O=C(Cc1c[nH]cn1)NC1CCN(Cc2ccccc2)CC1` it is above 1000 nM; for `O=C(Cc1cccs1)NC1CCN(Cc2ccccc2)CC1` it is 393 nM.
As for `O=C(Cc1cccc(Cl)c1)NC1CCN(Cc2cccc(I)c2)CC1`, the figure is 30.3 nM; as for `O=C(Cc1ccccn1)NC1CCN(Cc2ccccc2)CC1`, above 1000 nM.
The figure for `COc1ccc2c(c1)C(CC(=O)NC1CCN(Cc3ccccc3)CC1)CC2=O` (stereo not given) is 416 nM; for `O=C(Cc1ccccc1)NC1CCN(Cc2ccc(Cl)c(Cl)c2)CC1` it is 423 nM.
With `O=C(Cc1cccc(Cl)c1)NC1CCN(Cc2ccc(F)cc2)CC1`, the Ki was found to be 9.38 nM.
As to `O=C(Cc1ccccc1)NC1CCN(Cc2cccc(F)c2)CC1`, the Ki is above 1000 nM.
In the case of `O=C(Cc1ccccc1)NC1CCN(Cc2ccc(I)cc2)CC1`, the Ki is 694 nM.
As for `O=C(Cc1c[nH]c2ccc(Br)cc12)NC1CCN(Cc2ccccc2)CC1`, the figure is 678 nM; as for `O=C(Cc1cccc(Br)c1)NC1CCN(Cc2ccc(F)cc2)CC1`, 6.06 nM; as for `O=C(Cc1ccccc1)NC1CCN(Cc2ccc3c(c2)OCO3)CC1`, 171 nM.
`O=C(Cc1cccc2ccccc12)NC1CCN(Cc2ccccc2)CC1`: the Ki came to 39.4 nM.
As for `O=C(Cc1cccc(Br)c1)NC1CCN(Cc2cccc(I)c2)CC1`, the figure is 59.3 nM; as for `O=C(Cc1ccccc1)NC1CCN(Cc2ccccc2C(F)(F)F)CC1`, above 1000 nM.
As for `O=C(Cc1c[nH]c2ccccc12)NC1CCN(Cc2ccccc2)CC1`, the figure is above 1000 nM; as for `O=C(Cc1ccccc1)NC1CCN(Cc2ccc(F)cc2)CC1`, 82.9 nM; as for `O=C(Cc1ccccc1F)NC1CCN(Cc2cccc(I)c2)CC1`, 181 nM.
For the compound `O=C(Cc1ccccc1F)NC1CCN(Cc2ccc(I)cc2)CC1`, the Ki was 233 nM.
The figure for `O=C(Cc1cccc(Br)c1)NC1CCN(Cc2ccc(I)cc2)CC1` is 90.3 nM; for `O=C(Cc1ccccc1)NC1CCN(Cc2ccccc2I)CC1` it is 631 nM; for `O=C(Cc1ccccc1)NC1CCN(Cc2ccc(F)c(F)c2)CC1` it is 232 nM.
The figure for `O=C(Cc1ccccc1)NC1CCN(Cc2ccc([N+](=O)[O-])cc2)CC1` is 319 nM.
The figure for `O=C(Cc1ccc(I)cc1)NC1CCN(Cc2ccccc2)CC1` is 61.3 nM; for `O=C(Cc1cccc(F)c1)NC1CCN(Cc2ccc(I)cc2)CC1` it is 168 nM.
Turning to `O=C(CSc1ncccn1)NC1CCN(Cc2ccccc2)CC1`, the Ki was above 1000 nM.
As for `O=C(Cc1ccccc1)NC1CCN(Cc2ccccc2F)CC1`, the figure is 683 nM.
As for `O=C(Cc1ccccc1)NC1CCN(Cc2cccc(C(F)(F)F)c2)CC1`, the figure is 513 nM; as for `COc1ccc2[nH]cc(CC(=O)NC3CCN(Cc4ccccc4)CC3)c2c1`, above 1000 nM; as for `O=C(Cc1ccccc1)NC1CCN(Cc2ccccc2)CC1`, 240 nM.
Regarding `OC(CCCN1CCC(O)(c2ccc(Cl)cc2)CC1)c1ccc(F)cc1` (stereo not given) [HYDROXYHALOPERIDOL], the Ki turned out to be 28.6 nM.
